Assay outcomes from PubChem.
DENV2 CPE rescue = protects cells from dengue virus 2 cytopathic effect; DENV2-infected cells, cytopathic effect rescue, plate reader; CPE inhibition, % at 9.99 µM; 1.7% of 350,000 active; AID 651640; in the data active means CPE inhibition above about 20%, passing the limit was not always enough; inconclusive means no clear call, values can overlap the other calls; tested in BHK-21 cells;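 further: 0% = median of neutral control wells and 100% = median of positive control wells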
Cneo AK release = Cryptococcus neoformans lysis via adenylate kinase release. 0.2% of 360,000 active. C. neoformans lysis, adenylate kinase release luminescence, 4 h; normalised: neutral wells 0, clomiphene wells 100. lysis activity, % at 15 µM;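 active means mean lysis activity across replicates of at least 80%, whatever share of replicates individually reach that level; inactive means mean lysis activity below 80%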
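read-out = cell lysis signal | test system = log-phase Cryptococcus neoformans yeast cells | input = cells at 5 × 10^6 per mL | medium = fresh YPD growth medium | signal = luminescent adenylate kinase detection reagent | timing = 4 h at 37 °C static, read 1 h later | dosing = single dose | controls = Clomiphene as positive lysis control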
CFTR F508del cor = CFTR F508del correction in bronchial cells; activity (quench increase), % at 7.58 µM; 0.36% of 350,000 active; CFBE cells, YFP halide quenching; stimulated with forskolin plus potentiator P3; % fluorescence drop versus neutral controls; AID 720511;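 active means mean added fluorescence quench of at least 8% versus neutral control, with both replicates also reaching 8%; inconclusive means only one of the mean or replicate conditions met; inactive means mean below 8% and not both replicates reaching 8%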;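 further: cells transiently co-express mutant CFTR-F508del with the halide-sensitive YFP; corrector assay measuring rescue of mutant channel to the surface after 24 h compound exposure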
PGC1a acetyl inh = PGC1a acetylation modulation, inhibitor mode; U2OS PGC1a acetylation, AlphaScreen anti-acetyl-lysine; with virally co-expressed GCN5 acetyltransferase; inhibition, % at 15.6 µM; 0.17% of 350,000 active; AID 651687;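 active means every replicate shows inhibition of at least 40%; inconclusive means mean inhibition at least 40% but some replicate below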;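 further: 0% = neutral control wells and 100% = positive control wells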
XiGFP reactiv = activators of X-chromosome reactivation in mouse fibroblasts. activation, % at 7.58 µM. AID 743238. XiGFP mouse fibroblasts, % GFP-positive cells imaging, 3 d; cells co-treated with 5-aza-dC sensitizer; scaled so ellipticine positive control = 100%. 0.055% of 360,000 active;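 active means mean normalized replicate activation at least 10% and every replicate at or above 10%; inconclusive means only one of the two criteria met; inactive means mean below 10% and not all replicates reach 10%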;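 further: 0% = median of on-plate neutral control wells and 100% = ellipticine 6 µM median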
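Material: XiGFP fibroblasts, SV40-immortalized. Buffer or medium: DMEM plus 5-aza-dC sensitizer. Compound: single concentration per compound, delivered by pin transfer. Times: 3 days compound exposure. Controls: ellipticine 6 µM.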
FN deposition inh = fibronectin deposition inhibition; AID 743247; AH1F fibroblasts, Alexa488-fibronectin deposition fluorescence, overnight; inhibition, % at 12.6 µM; 0.086% of 350,000 active;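 active means mean inhibition across replicates of 30% or more, regardless of how many single replicates reach that level; inconclusive means mean under 30% yet at least half of replicates reach 30%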;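 further: positive control wells lacked labelled fibronectin entirely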
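Assay system: AH1F fibroblasts / Quantity: 10000 cells per well / Medium: DMEM plus 2% serum, read in PBS / Reagent: labelled fibronectin 24 nM / Dosing: single dose, pinned / Times: 1 h cell attachment, overnight exposure to compound and label / Signal: fluorescence, ex 485 nm, em 525 nm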
* marks the source's active call; other numbers are inactive results; ? = inconclusive; / = no result shown; ! = not confirmed by another sample. Shown are actives, neighbours in structure and some others; about 1.9% of the full set was active somewhere.

SMILES	DENV2 CPE rescue	Cneo AK release	CFTR F508del cor	PGC1a acetyl inh	XiGFP reactiv	FN deposition inh
C/C=C/c1ccc([C@H]2[C@@H](CO)N3CCCCN(C(=O)Nc4ccc(OC)cc4)C[C@H]23)cc1	1	0	1	-4	0	/
O=C(c1ccccc1)N1CC[C@H]2[C@H](CO)Nc3ccc(C#Cc4cccc(F)c4)cc3[C@H]21	64*	7	-1	8	0	2
CCOC(=O)C1=C(C)Nc2nc3ccccc3n2C1c1ccncc1 (stereo not drawn)	/	1	/	31	/	14*
CN1c2ccc(-c3ccccc3F)cc2[C@H]2[C@H](CCN2C(=O)NC2CCCCC2)[C@H]1CO	-10	/	-6	8	0	-14
O=C(C[C@H]1C[C@H]2c3cc(NC(=O)Nc4ccccc4F)ccc3O[C@H]2[C@H](CO)O1)NC1CCCC1	20*	-1	0	4	0	-5
CCCNC(=O)C[C@H]1CC[C@H]2[C@@H](COC[C@@H](O)CN2C(=O)Nc2ccccc2OC)O1	44*	-9	-3	-2	0	1
COc1ccccc1Cc1c(-c2ccc(Cl)cc2)nc2ccc(Br)cn12	-12	12	10*	3	0	-1
CO[C@@H](CN(C)S(=O)(=O)c1ccccc1)[C@@H](C)CN(Cc1ccccc1Cl)[C@@H](C)CO	3	1	-1	-12	0	9
COc1ccc2[nH]c3c(C)c4ccncc4c(C)c3c2c1	-2	0	16*	37	/	/
O=C(COC(=O)C1CC(=O)N(Cc2ccco2)C1)Nc1ccccc1[N+](=O)[O-] (stereo not drawn)	-7	1	3	2	0	-5
C[C@@H]1CN([C@H](C)CO)C(=O)CCCn2cc(nn2)CO[C@H]1CN(C)Cc1cccc(O)c1	-1	-7	-1	-2	0	2
C[C@H]1CN([C@@H](C)CO)C(=O)c2cccc(NC(=O)c3cnccn3)c2O[C@H]1CN(C)Cc1ccc(Cl)c(Cl)c1	23*	-4	-3	-4	0	/
O=C(Cc1cccc([N+](=O)[O-])c1)Nc1ccc(C(=O)N2CCCCC2)cc1	81*	10	-1	/	0	-1
CNC[C@H]1OCc2ccccc2-c2c(n(C)c3ccccc23)C(=O)N([C@H](C)CO)C[C@@H]1C	/	/	/	/	3	1
C[C@H]1CN([C@@H](C)CO)S(=O)(=O)c2ccc(C3=CCCC3)cc2O[C@@H]1CN(C)S(=O)(=O)c1ccc(F)cc1	69*	1	0	-7	0	/
Cc1cccc(C(=O)N(Cc2ccco2)c2c(N)n(Cc3ccccc3)c(=O)[nH]c2=O)c1	-7	7	28*	/	2	-2
CC(C)(C)NC(=O)C(c1ccc(-c2ccccc2)cc1)n1c(=O)c(-c2ccccc2)nc2ccccc21 (stereo not drawn)	-11	/	-1	/	0	-12
COc1ccc2c3c([nH]c2c1)[C@@H](CO)N(CC1CC1)CC31CN(S(=O)(=O)c2cccc(F)c2)C1	-11	/	0	-5	0	/
C[C@@H](NC(=O)C[C@@H]1CC[C@@H]2[C@H](COC[C@H](O)CN2Cc2cc(F)ccc2F)O1)c1ccccc1	/	112*	-1	4	0	-4
COc1ccc(NC(=O)c2ccccc2F)cc1Cl	/	-4	/	-15	/	/
COc1ccccc1-c1cncc(NC(C)=O)n1	27*	2	-2	7	0	0
COc1cccc(N2CCN(C(=O)c3cccc(NC4=NC5CS(=O)(=O)CC5S4)c3)CC2)c1 (stereo not drawn)	35*	10	4	-2	0	4
C[C@H]1CN([C@@H](C)CO)C(=O)c2cc(C#Cc3ccccn3)cnc2O[C@H]1CN(C)Cc1ccncc1	?	94*	-2	-2	-1	3
CC(OC(=O)Cn1[nH]c(=O)c2ccccc2c1=O)C(=O)Nc1ccc(Cl)cn1 (stereo not drawn)	14	0	1	10	0	2
CC(=O)N[C@@H]1CC[C@H](CC(=O)NCC2CCCCC2)O[C@@H]1CO	5	3	0	7	0	10
SMILES	DENV2 CPE rescue	Cneo AK release	CFTR F508del cor	PGC1a acetyl inh	XiGFP reactiv	FN deposition inh
Cc1cc(C)nc(NS(=O)(=O)c2ccc(NS(=O)(=O)c3ccccc3)cc2)n1	-4	-1	1	11	/	/
CCc1nc(N2CCCCC2C)c2oc3ccccc3c2n1 (stereo not drawn)	/	86*	/	-6	/	-3
C[C@@H]1CN([C@H](C)CO)C(=O)c2cc(/C=C/c3ccccc3)cnc2O[C@H]1CN(C)C(=O)c1ccc(F)cc1	-9	45	-6	3	-1	-2
Cc1noc(C)c1S(=O)(=O)N(C)C[C@@H]1Oc2ccc(NC(=O)Nc3cccc4ccccc34)cc2CC(=O)N([C@@H](C)CO)C[C@@H]1C	3	-1	-2	2	0	-5
CCCNC(=O)N(C)C[C@H]1Oc2ncc(C#CC3CCCCC3)cc2C(=O)N([C@@H](C)CO)C[C@@H]1C	?	109*	0	12	0	0
O=[S@]1Oc2ccccc2-c2ccccc21	67*	-4	-4	19	0	4
COCC(=O)Nc1ccc2c(c1)OC[C@H](C)N(C(=O)Cc1cccnc1)C[C@H](C)[C@@H](OC)CN(C)C2=O	1	/	-1	4	0	-17
COc1ccc(NC(=O)Nc2ccc3c(c2)CC(=O)N([C@@H](C)CO)C[C@H](C)[C@H](CN(C)Cc2ccccc2)O3)cc1	-3	3	1	1	0	/
O=C(O)C(O)Cc1c[nH]c2ccccc12 (stereo not drawn)	-4	6	1	4	/	/
C=CCOC(=O)C(=O)/C=C/c1ccc2c(c1)Cc1ccccc1-2	37*!	12	1	0	0	5
Nc1ccccc1Nc1cc(-c2ccccc2)nn1-c1cccc(Cl)c1	20*	/	1	/	0	-1
